In the library only some 3% were active in any assay of this set; here they are far more common.
PGC1a acetyl inh – lowers PGC1a acetylation signal in U2OS cells | AlphaScreen anti-acetyl-lysine; with virally co-expressed GCN5 acetyltransferase | inhibition, % at 15.6 µM | actives 0.17% (n = 350,000);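 active = every replicate shows inhibition of at least 40%; inconclusive = mean inhibition at least 40% but some replicate below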;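 also: 0% = neutral control wells and 100% = positive control wells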
SIRT5 inh – inhibitors of human sirtuin-5 desuccinylase; Q9NXA8; Purified SirT5, succinyl-peptide AMC, trypsin-coupled fluorescence; inhibition, % at 15 µM; actives 1.1% (n = 330,000); in the data active = inhibition above about 15%; inconclusive = no clear call, values can overlap the other calls
Target sequence (Q9NXA8 whole entry, looked up): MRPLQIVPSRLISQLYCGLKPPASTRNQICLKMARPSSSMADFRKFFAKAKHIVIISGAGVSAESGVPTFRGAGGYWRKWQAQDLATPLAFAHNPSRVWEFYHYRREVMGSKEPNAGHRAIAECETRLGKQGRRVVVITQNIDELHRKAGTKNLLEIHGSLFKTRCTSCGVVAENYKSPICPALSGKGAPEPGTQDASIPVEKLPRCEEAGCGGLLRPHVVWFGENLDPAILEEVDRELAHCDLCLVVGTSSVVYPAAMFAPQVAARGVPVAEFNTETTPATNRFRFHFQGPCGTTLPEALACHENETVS
S100A4 inh HTS – S100A4-myosin IIA interaction inhibition. inhibition, % at 10.7 µM. S100A4/TAMRA-MyoIIA peptide fluorescence polarization. actives 0.14% (n = 360,000). P26447;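 active = mean inhibition of at least 70% across replicates, with every replicate also reaching that level; inconclusive = mean inhibition reaches 70% but some replicates fall short; inactive = mean inhibition below 70%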
Target sequence (P26447 whole entry, looked up): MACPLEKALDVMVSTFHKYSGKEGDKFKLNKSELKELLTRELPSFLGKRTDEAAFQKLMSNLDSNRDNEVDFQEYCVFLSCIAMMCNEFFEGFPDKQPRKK
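Material: S100A4 monomer (human). Medium: Calcium-containing HEPES buffer, pH 7.2. Probe or stimulus: labelled myosin peptide probe, 5 nM. Compound dosing: one concentration per compound. Timing: polarization read 5 min after assay mix addition, stable 5–60 min. Benchmarks: DMSO as neutral control, TFP as positive control.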
Cneo AK release – causes C. neoformans cell lysis; adenylate kinase release luminescence, 4 h; normalised: neutral wells 0, clomiphene wells 100; lysis activity, % at 15 µM; actives 0.2% (n = 360,000);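 active = mean lysis activity across replicates of at least 80%, whatever share of replicates individually reach that level; inactive = mean lysis activity below 80%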
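Material: C. neoformans cells; Schedule: 4 h static compound exposure, 37 °C, read 1 h post-reagent; Measured by: adenylate kinase release luminescence; Read-out: signal increase indicating cell lysis; Controls: Clomiphene as positive lysis control.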
C2C12 statin – suppression of simvastatin myotoxicity; C2C12 myotubes + simvastatin, ATP luminescence, 48 h; scaled: DMSO 0, geranylgeraniol control 100; rescue of ATP level, % at 7.49 µM; actives 0.78% (n = 330,000); AID 602340;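 active = mean ATP rescue above about 67%, or every replicate alone reaching that limit, limit read from the data, passing the limit was not always enough; inconclusive = no clear call, values can overlap the other calls; inactive = mean under the limit and some replicate under it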;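 also: myotubes were challenged with 10 µM simvastatin during compound exposure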
rRNA inh HTS – inhibitors of bacterial rRNA selective over humanized ribosomes; E. coli WT GFP vs humanized-ribosome RFP mutants, fluorescence, 24 h; active compounds read low; DMSO median 0, no signal -100; GFP signal change (wild-type ribosome), % (no concentration beside the values); actives 1.6% (n = 350,000); AID 720706;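 active = significant combined selectivity score with lowered wild-type GFP, culture density cut under 30%, mutant RFP and density less affected; inactive = any of these conditions unmet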
An asterisk follows results filed as active; ? = inconclusive; . = no result given.

SMILES	PGC1a acetyl inh	SIRT5 inh	S100A4 inh HTS	Cneo AK release	C2C12 statin	rRNA inh HTS
COc1ccc2oc(C)c(C(=O)c3ccccc3)c2c1	-13.8	-0.8	-12.7	.	.	-29.9*
CC(C)NC(=O)Nc1cccc2c1O[C@H](CN(C)S(=O)(=O)c1ccc(Cl)cc1)[C@@H](C)CN([C@@H](C)CO)C2=O	-4.2	-3.7	12.5	0.6	-6.9	3.0
Cc1ccc([C@H]2C(C(=O)O)=CC[C@@H](c3ccc(C)cc3)N2S(=O)(=O)c2ccccc2C)cc1	11.6	.	-6.8	-1.4	7.1	-39.0*
C[C@@H]1CN([C@H](C)CO)C(=O)c2cc(NC(=O)CCCN(C)C)ccc2O[C@@H]1CN(C)C	8.4	-5.7	11.1	-5.3	-7.4	8.8
CCCN(C)C[C@@H]1OCCCC[C@H](C)Oc2ccc(NC(=O)C3CCCCC3)cc2C(=O)N([C@H](C)CO)C[C@@H]1C	.	.	.	.	.	-0.4
C[C@@H]1CN([C@H](C)CO)C(=O)Cc2cc(NS(=O)(=O)c3ccc(Cl)cc3)ccc2O[C@H]1CN(C)Cc1ccc2c(c1)OCO2	-2.4	10.7	-5.8	-1.9	84.0*	-21.1
O=C(NCCN1CCN(Cc2ccccc2)CC1)Nc1cc(Cl)cc(Cl)c1	.	-3.1	-2.2	-3.9	-25.3	-49.2*
C=CCn1c(SCC(=O)Nc2nc3ccccc3s2)nc(O)c(CC)c1=O	-9.3	-1.7	-0.6	-2.5	.	-26.8*
COc1ccc(CCNC(=O)c2ccc(OC)c(OC)c2)cc1OC	4.5	-1.9	4.1	-2.3	-11.7	5.2
C/C=C/c1ccc([C@@H]2[C@H]3CN(C(=O)Nc4ccc(OC)cc4)CCCCN3[C@H]2CO)cc1	6.1	5.8	15.3	114.3*	.	-0.2
Cc1cc(N(C)C)c(C#N)c(N2CCCCC2)n1	4.5	.	.	-0.1	-4.7	.
Cc1cccc(N2CCN(C(=O)c3ccc4nc[nH]c4c3)CC2)c1C	.	30.5*	1.1	5.4	.	-17.4
CC(C)(C)C(=O)CSc1ncnc2c1cnn2Cc1ccccc1	.	15.3*	1.7	.	.	2.5
Cc1nc(C)c(C(=O)N2CCCC(C(=O)c3cc(F)ccc3F)C2)s1 (stereo not drawn)	1.9	-1.6	-3.2	0.1	-5.7	-0.5
CC(=O)N1[C@H](CO)[C@H]2c3ccccc3N(C(=O)c3ccccc3)C[C@H]21	5.7	-0.7	-8.7	-1.4	4.7	1.6
O=C(Cc1cccc2ccccc12)Nc1cc(C(=O)O)cc(C(=O)O)c1	-11.5	-0.8	2.0	-4.1	8.6	7.1
C[C@@H]1CCCCO[C@@H](CN(C)Cc2ccc(C(F)(F)F)cc2)[C@@H](C)CN([C@H](C)CO)C(=O)c2cc(NS(=O)(=O)c3cccs3)ccc2O1	10.9	2.0	16.7	-1.6	-73.7	-0.3
Cc1ccc2oc(C(=O)N(CCO)Cc3ccccc3)c(C)c2c1	-5.1	-1.0	3.2	-1.0	11.5	-16.9*
C=CC[C@@H](CC(=O)N[C@H](CO)Cc1ccccc1)C(=O)N[C@@H](COC(=O)[C@@H](CC=C)CC(=O)OC(C)(C)C)Cc1ccccc1	3.5	18.3*	20.8	-2.0	-3.2	3.7
O=C(N[C@H]1CC[C@H](CCNS(=O)(=O)c2ccc(Cl)cc2)O[C@H]1CO)c1cnccn1	2.0	32.5*	-12.4	0.6	-9.3	-10.1
COc1cccc2c(=O)n(CC(=O)NCCc3ccccc3)ccc12	-2.7	-0.3	0.0	.	.	11.2
CSc1ccc(C(=O)C2CCCN(C(=O)c3ccc4c(c3)OCO4)C2)cc1 (stereo not drawn)	1.7	16.3*	2.1	5.7	16.4	-39.6
CN1C(=O)c2cc(NC(=O)c3ccccc3)ccc2OC[C@H]2O[C@H](CC(=O)NCC3CC3)CC[C@@H]21	-7.4	-4.5	-5.9	-3.6	-5.1	4.1
O=C(Cc1cccnc1)N[C@H]1CC[C@@H](CCn2cc(Cc3ccccc3)nn2)O[C@@H]1CO	-4.2	0.1	-6.1	0.8	6.1	2.5
C[C@H](CO)N1C[C@H](C)[C@@H](CN(C)S(=O)(=O)c2ccccc2)Oc2cc(C#Cc3ccncc3)ccc2S1(=O)=O	-9.9	8.9	-34.4	1.6	-42.8	-7.0
SMILES	PGC1a acetyl inh	SIRT5 inh	S100A4 inh HTS	Cneo AK release	C2C12 statin	rRNA inh HTS
O=[N+]([O-])c1ccc(/C=N/NC(=S)Nc2ccc(Cl)cc2Cl)s1	1.9	-3.9	4.7	-6.0	-38.5	-19.0*
C[C@H](CO)N1C[C@H](C)[C@@H](CN(C)Cc2ccc(C(=O)O)cc2)Oc2cc(/C=C/c3ccccc3)ccc2S1(=O)=O	8.8	103.9*	17.8	0.4	-18.7	.
O=C(C[C@H]1C=C[C@H](NC(=O)Nc2cc(F)ccc2F)[C@@H](CO)O1)NCCCN1CCOCC1	5.4	13.2	11.7	121.4*	-8.2	4.1
O=C(COc1ccc(Cl)cc1)Nc1nc(-c2ccncc2)cs1	0.6	3.3	-6.4	3.8	-11.5	-0.2
C[C@H]1CN([C@@H](C)CO)S(=O)(=O)c2ccc(C#Cc3cccc(F)c3)cc2O[C@@H]1CN(C)C	-4.0	-0.3	4.0	94.3*	2.3	-56.5
CN(c1ccccc1)c1nc(N)c([N+](=O)[O-])c(N2CCCC2)n1	-2.4	0.8	-10.8	-0.3	-1.4	-26.7*
C[C@H](CO)N1C[C@H](C)[C@H](CN(C)S(=O)(=O)c2ccccc2F)Oc2cc(-c3ccccc3)ccc2S1(=O)=O	-2.5	13.8	10.2	-5.5	-100.1	2.1
c1ccc(N2CCN(Cc3nc4ccccc4[nH]3)CC2)nc1	.	-2.1	1.4	18.6	8.8	5.3
O=C(NCCN1CCN(c2cccc(Cl)c2)CC1)Nc1ccccc1	-5.2	-1.2	8.3	0.6	-3.0	-14.6
S=c1[nH]cnc2scc(-c3ccc(Br)cc3)c12	.	-0.2	4.5	.	.	-8.8
CCN(CC)C(=O)c1ccc(NS(=O)(=O)c2ccccc2)cc1	2.3	.	.	-1.1	103.3*	.
CN(C)C(=O)c1cc2c(c(-c3cccc(C4=CCCCC4)c3)n1)[C@H](CCO)N([S@@](=O)C(C)(C)C)C2	.	.	.	.	.	-3.5
CC(=O)Nc1ccc(NC(=O)c2ccc(-c3ccc([N+](=O)[O-])cc3)o2)cc1	-22.4	-11.4	-1.0	-1.0	-2.1	-5.0
COc1ccc(OC(=O)c2ccncc2)cc1	-2.5	.	.	-4.4	-0.8	.
COc1ccc(S(=O)(=O)N2CCOC2CNC(=O)C(=O)NCCc2c[nH]c3ccccc23)cc1C (stereo not drawn)	-13.0	-1.3	5.4	2.0	4.8	-14.6*

Compound activity: PubChem BioAssay, Broad Institute
